Experimental data published in ChEMBL document CHEMBL3779820, “Discovery of a Novel Inhibitor of Histone Lysine-Specific Demethylase 1A (KDM1A/LSD1) as Orally Active Antitumor Agent” (J Med Chem, 2016).

How the values were obtained:
[1] = target: T1, Amine oxidase [flavin-containing] B (Homo sapiens, UniProt P27338); experiment: Inhibition of human recombinant MAOB expressed in Pichia pastoris preincubated for 15 mins measured after 30 mins by bioluminescent-coupled assay
T1 sequence (P27338 whole entry): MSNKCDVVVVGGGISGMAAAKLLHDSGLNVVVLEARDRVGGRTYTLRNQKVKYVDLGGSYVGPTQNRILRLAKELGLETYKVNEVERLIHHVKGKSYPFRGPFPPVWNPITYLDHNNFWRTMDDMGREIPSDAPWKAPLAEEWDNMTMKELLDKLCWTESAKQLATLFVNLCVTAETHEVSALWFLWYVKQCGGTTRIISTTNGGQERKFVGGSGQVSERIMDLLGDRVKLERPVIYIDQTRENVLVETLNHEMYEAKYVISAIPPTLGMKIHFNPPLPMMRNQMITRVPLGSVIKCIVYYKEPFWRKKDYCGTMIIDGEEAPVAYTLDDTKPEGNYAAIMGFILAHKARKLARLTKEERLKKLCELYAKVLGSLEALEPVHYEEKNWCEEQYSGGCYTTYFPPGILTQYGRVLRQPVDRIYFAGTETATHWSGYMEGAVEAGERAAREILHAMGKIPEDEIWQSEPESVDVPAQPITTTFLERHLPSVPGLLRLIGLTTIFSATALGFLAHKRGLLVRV
Procedure, shortened: (§1)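 Human recombinant KDM1A/CoREST, KDM1B, MAO A and MAO B used as enzyme sources; compounds incubated with the enzyme and results expressed as IC50.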

[2] = target: T2, Lysine-specific histone demethylase 2 (Homo sapiens, UniProt Q8NB78); experiment: Inhibition of KDM1B (unknown origin)
T2 sequence (Q8NB78 whole entry): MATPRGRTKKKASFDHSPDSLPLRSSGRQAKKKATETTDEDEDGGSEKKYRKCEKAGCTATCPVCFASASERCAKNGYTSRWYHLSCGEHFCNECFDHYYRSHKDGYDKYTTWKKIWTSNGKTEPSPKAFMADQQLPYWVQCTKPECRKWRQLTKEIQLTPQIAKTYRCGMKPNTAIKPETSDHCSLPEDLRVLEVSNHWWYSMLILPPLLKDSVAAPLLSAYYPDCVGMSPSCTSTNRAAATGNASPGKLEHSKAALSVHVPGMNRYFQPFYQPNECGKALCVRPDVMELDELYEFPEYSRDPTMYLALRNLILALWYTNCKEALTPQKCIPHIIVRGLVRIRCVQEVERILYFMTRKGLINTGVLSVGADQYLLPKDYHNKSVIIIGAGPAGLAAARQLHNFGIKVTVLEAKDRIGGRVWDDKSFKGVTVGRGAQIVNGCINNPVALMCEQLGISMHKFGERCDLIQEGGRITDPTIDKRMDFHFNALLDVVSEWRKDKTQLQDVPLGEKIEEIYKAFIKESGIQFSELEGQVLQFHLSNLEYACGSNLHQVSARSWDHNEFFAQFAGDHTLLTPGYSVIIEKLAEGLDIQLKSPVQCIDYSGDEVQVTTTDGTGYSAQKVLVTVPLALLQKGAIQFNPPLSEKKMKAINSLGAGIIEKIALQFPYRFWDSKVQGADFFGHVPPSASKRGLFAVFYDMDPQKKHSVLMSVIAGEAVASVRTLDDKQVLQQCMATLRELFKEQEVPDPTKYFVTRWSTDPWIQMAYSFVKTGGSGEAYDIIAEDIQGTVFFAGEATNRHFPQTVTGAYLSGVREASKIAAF

LSD1/CoREST complex = LSD1/CoREST complex (Homo sapiens, UniProt O60341); experiment: Inhibition of human recombinant KDM1A/CoREST expressed in Escherichia coli using mono-methylated H3-K4 peptide as substrate assessed as H2O2 release preincubated for 15 mins followed by substrate addition measured for 12 mins by fluorescence-based microplate reader analysis; procedure, shortened: as §1
[3] = target: T3, Amine oxidase [flavin-containing] A (Homo sapiens, UniProt P21397); experiment: Inhibition of human recombinant MAOA expressed in Pichia pastoris preincubated for 15 mins measured after 30 mins by bioluminescent-coupled assay; procedure, shortened: as §1
T3 sequence (P21397 whole entry): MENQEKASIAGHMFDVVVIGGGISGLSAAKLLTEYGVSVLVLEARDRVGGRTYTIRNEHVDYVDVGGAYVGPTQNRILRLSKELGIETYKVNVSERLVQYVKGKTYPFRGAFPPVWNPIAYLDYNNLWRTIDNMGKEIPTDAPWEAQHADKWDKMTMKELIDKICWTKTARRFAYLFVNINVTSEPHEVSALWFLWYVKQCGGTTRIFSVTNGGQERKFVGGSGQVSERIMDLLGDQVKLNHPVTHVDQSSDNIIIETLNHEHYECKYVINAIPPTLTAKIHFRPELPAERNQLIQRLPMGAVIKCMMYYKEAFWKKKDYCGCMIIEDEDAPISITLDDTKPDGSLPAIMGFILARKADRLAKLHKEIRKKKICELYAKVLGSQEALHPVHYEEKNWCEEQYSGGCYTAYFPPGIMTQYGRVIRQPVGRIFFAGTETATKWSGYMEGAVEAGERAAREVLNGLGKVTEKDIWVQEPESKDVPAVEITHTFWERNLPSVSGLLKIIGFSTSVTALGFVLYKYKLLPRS

[4] = Tmax in CD1 mouse at 15 mg/kg, po administered as single dose; format: ADME, organism-based; settings: in vivo
Procedure, shortened: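 Single dose to CD1 mice: 5 mg/kg iv in 5% glucose with 10% tween 80, or 15 mg/kg orally in 5% glucose with 40% PEG. Plasma parameters derived from concentration–time profiles.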

[5] = target: Lysine-specific histone demethylase 1A (Homo sapiens) (UniProt O60341); experiment: Inhibition of KDM1A in human NB4 cells assessed as increase in CD11b mRNA expression at biochemical IC50 measured after 24 hrs by RT-PCR analysis relative to control; format: cell-based; settings: NB-4
[6] = target: Lysine-specific histone demethylase 1A (Homo sapiens) (UniProt O60341); experiment: Inhibition of KDM1A in human NB4 cells assessed as increase in GFI1B mRNA expression at biochemical IC50 measured after 24 hrs by RT-PCR analysis relative to control; format: cell-based; settings: NB-4
[7] = Anticlonogenic activity against 129sv mouse APL blast cells assessed as inhibition of colony formation of cells at 0.25 uM measured after 7 days relative to control; format: functional; settings: 168 h
Homo sapiens = organism: Homo sapiens; experiment: Selectivity ratio of IC50 for human recombinant MAOA expressed in Pichia pastoris to IC50 for human recombinant KDM1A/CoREST expressed in Escherichia coli

Row | Compound | IC50 [1] [nM] | IC50 [2] [nM] | IC50 (LSD1/CoREST complex) [nM] | IC50 [3] [nM] | Tmax [4] [h] | fold change (FC) [5] | fold change (FC) [6] | Ratio IC50 (Homo sapiens) | inhibition at 0.25 µM [7] [%]
1 | N[C@@H]1C[C@H]1c1ccc(NC(=O)c2cccc(NC(=O)OCc3ccccc3)c2)cc1 (racemic) | > 100000 | 11600 | 42.6 | 25 | – | – | – | – | –
2 | CN1CCN(c2ccc(C(=O)Nc3ccc([C@@H]4C[C@H]4N)cc3)cc2)CC1.Cl.Cl (racemic) | – | – | 189 | – | 12 | – | – | – | –
3 | N[C@@H]1C[C@H]1c1ccc(NC(=O)c2ccc(N3CCOCC3)cc2)cc1 (racemic) | 600 | 74700 | 61.5 | 54.8 | – | – | – | – | –
4 | CN1CCN(c2ccc(C(=O)Nc3ccc([C@@H]4C[C@H]4N)cc3)cc2)CC1 (racemic) | – | – | – | – | – | 3.2 | 4.9 | – | –
5 | N[C@@H]1C[C@H]1c1ccc(NC(=O)c2ccc(N3CCOCC3)c(NC(=O)OCc3ccccc3)c2)cc1 (relative stereo) | 62900 | 5700 | 61.4 | 193 | – | 3.8 | 4.8 | – | 59
6 | N[C@@H]1C[C@H]1c1ccc(NC(=O)c2ccc(N3CCCCC3)c(NC(=O)OCc3ccccc3)c2)cc1 (relative stereo) | – | – | 308 | – | – | – | – | – | –

More lines, main results first:

Row | IC50 [1] [nM] | IC50 [2] [nM] | IC50 (LSD1/CoREST complex) [nM] | IC50 [3] [nM] | Tmax [4] [h] | fold change (FC) [5] | fold change (FC) [6] | Ratio IC50 (Homo sapiens) | Compound | inhibition at 0.25 µM [7] [%]
7 | – | – | 51.2 | – | 18 | 3.4 | 4.1 | – | CN1CCC(c2ccc(C(=O)Nc3ccc([C@@H]4C[C@H]4N)cc3)cc2)CC1.Cl (racemic) | –
8 | > 100000 | 4300 | – | 1000 | – | 3 | 4.5 | > 10 | CN1CCN(c2ccc(C(=O)Nc3ccc([C@@H]4C[C@H]4N)cc3)cc2NC(=O)OCc2ccccc2)CC1 (relative stereo) | 57
9 | 27800 | 14900 | – | 345 | – | 3.2 | 5.6 | – | N[C@@H]1C[C@H]1c1ccc(NC(=O)c2ccc(NC(=O)OCc3ccccc3)c(N3CCOCC3)c2)cc1 (relative stereo) | 57
